22 molecules from ChEMBL document CHEMBL3421537, “Synthesis and biological evaluation of nitrated 7-, 8-, 9-, and 10-hydroxyindenoisoquinolines as potential dual topoisomerase I (Top1)-tyrosyl-DNA phosphodiesterase I (TDP1) inhibitors” (J Med Chem, 2015) can be followed below.

The source made the active and inactive calls.

The target of assay [1] is T1, DNA topoisomerase 1 (Homo sapiens) (UniProt P11387).
T1 sequence (whole entry): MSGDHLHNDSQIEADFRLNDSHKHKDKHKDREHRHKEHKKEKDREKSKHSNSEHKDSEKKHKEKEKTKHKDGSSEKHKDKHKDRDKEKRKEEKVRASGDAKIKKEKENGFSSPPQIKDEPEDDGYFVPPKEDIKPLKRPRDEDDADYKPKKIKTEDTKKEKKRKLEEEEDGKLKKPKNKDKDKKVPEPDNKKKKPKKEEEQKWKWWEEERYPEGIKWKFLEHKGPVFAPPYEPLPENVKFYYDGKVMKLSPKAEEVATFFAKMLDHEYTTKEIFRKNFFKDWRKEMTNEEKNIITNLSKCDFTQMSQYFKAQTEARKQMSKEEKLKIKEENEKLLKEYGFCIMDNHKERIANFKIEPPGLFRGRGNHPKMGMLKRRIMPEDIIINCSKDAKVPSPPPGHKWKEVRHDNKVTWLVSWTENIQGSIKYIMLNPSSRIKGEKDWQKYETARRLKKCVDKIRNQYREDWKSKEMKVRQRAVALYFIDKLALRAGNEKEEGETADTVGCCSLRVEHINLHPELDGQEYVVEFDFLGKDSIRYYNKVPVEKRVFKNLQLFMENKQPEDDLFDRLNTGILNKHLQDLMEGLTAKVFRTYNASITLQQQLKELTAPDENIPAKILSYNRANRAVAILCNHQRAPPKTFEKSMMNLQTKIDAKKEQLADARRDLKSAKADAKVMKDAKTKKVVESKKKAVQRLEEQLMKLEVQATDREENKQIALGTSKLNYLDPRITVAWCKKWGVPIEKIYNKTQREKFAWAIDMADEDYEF
The assay can be described thus: Inhibition of human recombinant Top1 expressed in baculovirus-infected insect Sf9 cells using 3'-[32P]-end-labeled 117 bp DNA as substrate assessed as inhibition of DNA cleavage after 20 mins by PAGE analysis. In outline: (§1)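 About 2 nM 3′-[32P]-end-labeled 117-bp DNA (Klenow fill-in with [α32P]dGTP) incubated with recombinant Top1 and compound for 20 min at room temperature. Stopped with 0.5% SDS, run on 20% denaturing PAGE, read by phosphorimager. Cleavage bands scored visually against 1 μM camptothecin on a 0 to +++++ scale.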

For assay [2], the system named is HOP-62. Put plainly: Cytotoxicity against human HOP62 cells. The assay is classed as functional. In outline:
(§2)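 NCI-60 screen (NCI-DTP): one-dose prescreen at 10 μM, then five concentrations from 100 μM to 10 nM for compounds passing the cutoff. GI50 (50% growth inhibition) interpolated from the five-dose data. Single determination.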

The test system of assay [3] is SF-539. The assay can be described thus: Cytotoxicity against human SF539 cells. The format is functional. In a few lines:
as §2

The nature of assay [4]: Cytotoxicity against human UACC62 cells. Particulars: UACC-62. The assay is classed as functional. In a few lines:
as §2

In assay [5] the test system is SN12C. Put plainly: Cytotoxicity against human SN12C cells. The format is functional. In outline:
as §2

The target of assay [6] is T1, DNA topoisomerase 1 (Homo sapiens). Put plainly: Inhibition of human recombinant Top1 expressed in baculovirus-infected insect Sf9 cells using 3'-[32P]-end-labeled 117 bp DNA as substrate assessed as inhibition of DNA cleavage after 20 mins by PAGE analysis relative to 1 uM camptothecin. In outline:
as §1

The test system of assay [7] is DU-145. The assay can be described thus: Cytotoxicity against human DU145 cells. The format is functional. In outline: as §2
Assay [8] in a line: Cytotoxicity against human HCT116 cells. The assay is classed as functional. To be noted: HCT-116. In a few lines: as §2
Assay [9] in a line: Cytotoxicity against human OVCAR3 cells. The format is functional. To be noted: OVCAR-3. In outline:
as §2

The subject of assay [10] is MCF7. The assay can be described thus: Cytotoxicity against human MCF7 cells. The format is functional. In a few lines:
as §2

Assay [11] deals with Tyrosyl-DNA phosphodiesterase 1 (Homo sapiens, UniProt Q9NUW8). The assay can be described thus: Inhibition of human recombinant TDP1 assessed as hydrolysis of N14Y to N14P after 15 mins by PAGE analysis.
Tyrosyl-DNA phosphodiesterase 1, sequence (Q9NUW8 whole entry): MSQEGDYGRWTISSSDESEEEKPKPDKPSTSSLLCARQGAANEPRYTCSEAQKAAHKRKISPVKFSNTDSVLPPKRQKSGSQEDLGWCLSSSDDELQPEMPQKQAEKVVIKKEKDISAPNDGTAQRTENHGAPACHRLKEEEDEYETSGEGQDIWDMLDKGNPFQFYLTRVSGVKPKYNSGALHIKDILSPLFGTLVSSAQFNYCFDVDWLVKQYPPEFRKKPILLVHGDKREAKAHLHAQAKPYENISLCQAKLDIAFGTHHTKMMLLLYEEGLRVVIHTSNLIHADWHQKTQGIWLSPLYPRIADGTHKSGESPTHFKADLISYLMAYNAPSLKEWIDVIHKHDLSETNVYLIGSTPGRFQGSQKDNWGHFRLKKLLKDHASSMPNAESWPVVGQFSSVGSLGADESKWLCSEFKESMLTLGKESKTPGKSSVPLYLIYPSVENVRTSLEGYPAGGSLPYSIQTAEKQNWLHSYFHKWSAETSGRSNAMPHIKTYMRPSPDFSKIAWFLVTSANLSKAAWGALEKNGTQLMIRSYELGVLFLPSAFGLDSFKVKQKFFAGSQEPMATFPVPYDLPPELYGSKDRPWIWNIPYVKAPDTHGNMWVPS

What is called inhibition is the relative decrease from the control value, in per cent. The GI50 is the concentration giving 50% growth inhibition. A higher GI50 goes with less potent growth inhibition. As usually defined, the IC50 is the concentration that gives 50% inhibition. Take `O=C1c2c(O)cccc2-c2c1c1ccc([N+](=O)[O-])cc1c(=O)n2CCCn1ccnc1`: the inhibition entry was “Dose-dependent effect” in assay [1] and 75% in assay [6]. For the same molecule, the GI50 in assay [2] came out at 0.081 µM; in assay [3], 0.15 µM; in [4], 0.18 µM; in [5] it was 0.17 µM; in [7], 0.13 µM; in assay [8] it was 0.13 µM. Besides, the GI50 in assay [9] worked out at 0.23 µM; in assay [10], 0.056 µM. In assay [11], the IC50 is over 111 µM.

As for `O=C1c2cccc(O)c2-c2c1c1ccc([N+](=O)[O-])cc1c(=O)n2CCCn1ccnc1`, the inhibition in assay [6] came out at 75%. Also, the IC50 in [11] was over 111 µM.

In the case of `NCCCn1c2c(c3ccc([N+](=O)[O-])cc3c1=O)C(=O)c1ccc(O)cc1-2`, the GI50 was determined as 0.21 µM in [3]; 0.35 µM in assay [7]; 0.22 µM in assay [8]; 0.27 µM in assay [9]; 0.12 µM in assay [10]. Also, the inhibition in assay [6] amounted to 75%.

Turning to `COc1cc2c(cc1O)-c1c(c3ccc([N+](=O)[O-])cc3c(=O)n1CCCN1CCOCC1)C2=O`, the GI50 in [2] turned out to be 0.079 µM; in assay [3], 0.13 µM; in [4], 0.039 µM; in [5], 0.063 µM; in [7], 0.11 µM; in [9], 0.72 µM. This molecule also showed a GI50 in assay [10] of 0.035 µM. Further, in assay [6], the inhibition is 50%. In addition, the IC50 in [11] was over 111 µM.

For `O=C1c2ccccc2-c2c1c1ccccc1c(=O)n2CCCNCCCNCCCn1c2c(c3ccccc3c1=O)C(=O)c1ccccc1-2`, the inhibition entry in assay [11] is “Dose-dependent effect”.

As to `NCCCn1c2c(c3ccc([N+](=O)[O-])cc3c1=O)C(=O)c1cccc(O)c1-2`, in assay [6], the inhibition worked out at 50%.

With `O=C1c2ccc(O)cc2-c2c1c1ccc([N+](=O)[O-])cc1c(=O)n2CCCN1CCOCC1`, the inhibition result in [1] was “Dose-dependent effect”. For the same molecule, the GI50 turned out to be 0.025 µM in assay [2]; 0.021 µM in [3]; 0.02 µM in [4]; 0.036 µM in assay [5]; 0.034 µM in assay [7]; 0.026 µM in [8]. Also, the GI50 in [9] was 0.041 µM; in assay [10], under 0.01 µM. In addition, the inhibition result in [6] was “Active”. Moreover, the half-inhibitory concentration (IC50) in assay [11] is over 111 µM.

`COc1cc2c(cc1O)C(=O)c1c-2n(CCCN2CCOCC2)c(=O)c2cc([N+](=O)[O-])ccc12`: the 50% growth inhibitory concentration (GI50) in [2], in assay [3], in [4], in assay [5], in assay [7] and in assay [8] was under 0.01 µM in each case. In assay [10], this molecule displayed a GI50 of under 0.01 µM. In addition, the inhibition in [6] was 50%; in assay [11], “Dose-dependent effect”. For the same molecule, the IC50 in assay [11] was over 111 µM.

For `O=C1c2c(O)cccc2-c2c1c1ccc([N+](=O)[O-])cc1c(=O)n2CCCN1CCOCC1`, the inhibition result in assay [1] was “Dose-dependent effect”; in [6], 50%. The 50% growth inhibitory concentration (GI50) in [2] was 12 µM; in assay [3], 0.2 µM; in assay [4], 0.39 µM; in assay [8], 0.55 µM; in [9], 29 µM; in assay [10] it was 0.064 µM. Moreover, the IC50 in assay [11] was over 111 µM.

`NCCCn1c2c(c3ccc([N+](=O)[O-])cc3c1=O)C(=O)c1c(O)cccc1-2`: the GI50 in [2] was found to be 1.9 µM; in assay [3] it was 1.7 µM; in assay [4], 2.5 µM; in assay [5], 3.4 µM; in assay [7] it was 1.2 µM; in [8], 0.47 µM. Moreover, the figures for the GI50 in assay [9] and in assay [10] were 2.9 µM and 0.25 µM, respectively. Further, in [6], the inhibition came to 75%.

As for `COc1cc2c(cc1O)-c1c(c3ccc([N+](=O)[O-])cc3c(=O)n1CCCN)C2=O`, the GI50 in assay [2] stood at 0.47 µM; in assay [3], 0.66 µM; in assay [4], 0.95 µM; in [5], 0.45 µM; in assay [7] it was 0.43 µM; in assay [8], 0.15 µM. Besides, the GI50 in assay [9] was 1.7 µM; in assay [10], 0.17 µM. For the same molecule, the inhibition in [6] was 50%; in assay [11] it was “Dose-dependent effect”.

`O=C1c2ccc(O)cc2-c2c1c1ccc([N+](=O)[O-])cc1c(=O)n2CCCn1ccnc1`: the inhibition result in assay [1] is “Dose-dependent effect”; in assay [6] it was 75%. The GI50 was under 0.01 µM in assay [3]; under 0.01 µM in assay [4]; under 0.01 µM in assay [5]; under 0.01 µM in [7]; under 0.01 µM in assay [8]; 0.023 µM in assay [9]. The GI50 in [10] was under 0.01 µM. Moreover, the IC50 in [11] is over 111 µM.

As for `COc1cc2c(cc1O)C(=O)c1c-2n(CCCN2CCOCC2)c(=O)c2cc(OC)c(OC)cc12`, the IC50 in assay [11] is over 111 µM.

As for `NCCCn1c2c(c3ccc([N+](=O)[O-])cc3c1=O)C(=O)c1cc(O)ccc1-2`, the GI50 in assay [2] amounted to 0.056 µM; in assay [3], 0.03 µM; in assay [4], 0.041 µM; in [5], 0.046 µM; in assay [7] it was 0.052 µM; in [8] it was 0.078 µM. For the same molecule, the GI50 was found to be 0.22 µM in assay [9] and 0.026 µM in [10]. The inhibition entry in assay [6] is “Active”.

Take `O=C1c2cccc(O)c2-c2c1c1ccc([N+](=O)[O-])cc1c(=O)n2CCCN1CCOCC1`: the inhibition in assay [6] stood at 50%. Also, in assay [11], the half-inhibitory concentration (IC50) is over 111 µM.

As to `O=C1c2cc(O)ccc2-c2c1c1ccc([N+](=O)[O-])cc1c(=O)n2CCCN1CCOCC1`, the GI50 in [2], in assay [3], in assay [4], in [5], in assay [7] and in assay [8] was under 0.01 µM in each case. The concentration for 50% growth inhibition (GI50) in [9] and in assay [10] was under 0.01 µM in each case. The inhibition result in assay [6] is “Active”. Further, in [11], the IC50 is over 111 µM.

Turning to `COc1cc2c(cc1O)C(=O)c1c-2n(CCCN)c(=O)c2cc([N+](=O)[O-])ccc12`, the GI50 in [2], in assay [3], in assay [4], in assay [5], in assay [7] and in assay [8] was under 0.01 µM in each case. The concentration for 50% growth inhibition (GI50) in assay [9] is 0.027 µM; in assay [10] it was under 0.01 µM. Besides, the inhibition in assay [6] was 50%; in [11] it was “Dose-dependent effect”.

Regarding `COc1cc2c(cc1O)-c1c(c3cc(OC)c(OC)cc3c(=O)n1CCCn1ccnc1)C2=O`, in [11], the IC50 is over 111 µM.

For the molecule `COc1cc2c(cc1O)C(=O)c1c-2n(CCCn2ccnc2)c(=O)c2cc(OC)c(OC)cc12`, the IC50 in assay [11] is over 111 µM.

Consider `O=C1c2cc(O)ccc2-c2c1c1ccc([N+](=O)[O-])cc1c(=O)n2CCCn1ccnc1`, for which the GI50 in assay [2], in assay [3], in assay [4], in assay [5], in [7] and in assay [8] was under 0.01 µM throughout. Also, the GI50 was 0.019 µM in assay [9] and under 0.01 µM in assay [10]. Besides, the inhibition in assay [6] was found to be 75%. Further, the IC50 in [11] is over 111 µM.

Take `COc1cc2c(cc1O)-c1c(c3ccc([N+](=O)[O-])cc3c(=O)n1CCCn1ccnc1)C2=O`: the concentration for 50% growth inhibition (GI50) in assay [2] worked out at 0.085 µM; in assay [3], 0.049 µM; in [5] it was 0.051 µM; in [7] it was 0.051 µM; in assay [8], 0.071 µM; in assay [9], 0.32 µM. The molecule also had a GI50 in assay [10] of 0.02 µM. Also, the inhibition in [6] worked out at 50%.

On to `COc1cc2c(cc1O)C(=O)c1c-2n(CCCn2ccnc2)c(=O)c2cc([N+](=O)[O-])ccc12`, for which the GI50 in [2], in assay [3], in assay [4], in [5], in assay [7] and in assay [8] was under 0.01 µM in each case. In addition, the GI50 in assay [9] and in assay [10] was under 0.01 µM each time. The values for the inhibition in assay [6] and in assay [11] were 20% and “Dose-dependent effect”, respectively. For the same molecule, the half-maximal inhibitory concentration (IC50) in [11] is over 111 µM.
